According to ChEMBL document CHEMBL1131007, “5-Fluoro-2-methyl-N-[4-(5H-pyrrolo[2,1-c]-[1, 4]benzodiazepin-10(11H)-ylcarbonyl)-3-chlorophenyl]benzamide (VPA-985): an orally active arginine vasopressin antagonist with selectivity for V2 receptors” (J Med Chem, 1998):

Legend:
[1] = molecular target: Vasopressin receptor (Rattus norvegicus) (UniProt P48974+P30560+Q00788); test: Relative affinity for rat vasopressin receptors V1a and V2; format: protein assay
[2] = molecular target: Vasopressin V2 receptor (Rattus norvegicus, UniProt Q00788); test: Displacement of [3H]AVP from vasopressin V2 receptor of rat kidney medulla.
Vasopressin V2 receptor (Rattus norvegicus, UniProt Q00788), sequence (Q00788 whole entry): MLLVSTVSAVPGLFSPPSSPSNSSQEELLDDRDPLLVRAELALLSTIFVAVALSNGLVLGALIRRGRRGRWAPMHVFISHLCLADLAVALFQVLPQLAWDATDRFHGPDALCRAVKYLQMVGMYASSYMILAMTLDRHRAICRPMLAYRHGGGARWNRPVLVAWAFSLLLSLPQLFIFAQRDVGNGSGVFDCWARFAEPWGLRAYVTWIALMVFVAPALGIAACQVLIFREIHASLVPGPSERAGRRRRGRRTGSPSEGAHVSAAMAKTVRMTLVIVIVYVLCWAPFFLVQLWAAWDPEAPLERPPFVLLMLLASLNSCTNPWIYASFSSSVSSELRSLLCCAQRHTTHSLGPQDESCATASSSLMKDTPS

[3] = molecular target: Vasopressin V1a receptor (Rattus norvegicus, UniProt P30560); test: Displacement of (Phe-3,4,5-H) Vasopressin from V1a receptor from rat liver membranes.; format: cell membranes, Membrane
Vasopressin V1a receptor (Rattus norvegicus, UniProt P30560), sequence (P30560 whole entry): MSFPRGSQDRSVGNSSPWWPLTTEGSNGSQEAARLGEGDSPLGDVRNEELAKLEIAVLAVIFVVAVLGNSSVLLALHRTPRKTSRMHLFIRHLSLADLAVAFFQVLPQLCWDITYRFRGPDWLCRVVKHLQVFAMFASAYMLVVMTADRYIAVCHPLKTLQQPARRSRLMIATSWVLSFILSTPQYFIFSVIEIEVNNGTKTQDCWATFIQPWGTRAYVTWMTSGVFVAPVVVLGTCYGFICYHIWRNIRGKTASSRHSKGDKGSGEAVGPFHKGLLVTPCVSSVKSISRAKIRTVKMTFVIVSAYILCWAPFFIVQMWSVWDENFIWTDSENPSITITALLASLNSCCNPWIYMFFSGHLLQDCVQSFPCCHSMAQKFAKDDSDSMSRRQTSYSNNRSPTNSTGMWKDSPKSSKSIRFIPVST

[4] = system: Rattus norvegicus; test: Urinary osmolality from urine collected from rat at 1 mg/kg; format: functional
Procedure, shortened: (§1)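 Conscious rats with free access to water before and during the test, given compound in 20% DMSO in aqueous 2.5% preboiled starch (compound first dissolved in DMSO). Urine volume over 4 h and urinary osmolality (mOsm/kg) measured.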

[5] = molecular target: Vasopressin V2 receptor (Homo sapiens, UniProt P30518); test: Displacement of [3H]AVP from human V2 receptor expressed in murine fibroblast cell line (LV2) membranes; format: cell-based
Vasopressin V2 receptor (Homo sapiens, UniProt P30518), sequence (P30518 whole entry): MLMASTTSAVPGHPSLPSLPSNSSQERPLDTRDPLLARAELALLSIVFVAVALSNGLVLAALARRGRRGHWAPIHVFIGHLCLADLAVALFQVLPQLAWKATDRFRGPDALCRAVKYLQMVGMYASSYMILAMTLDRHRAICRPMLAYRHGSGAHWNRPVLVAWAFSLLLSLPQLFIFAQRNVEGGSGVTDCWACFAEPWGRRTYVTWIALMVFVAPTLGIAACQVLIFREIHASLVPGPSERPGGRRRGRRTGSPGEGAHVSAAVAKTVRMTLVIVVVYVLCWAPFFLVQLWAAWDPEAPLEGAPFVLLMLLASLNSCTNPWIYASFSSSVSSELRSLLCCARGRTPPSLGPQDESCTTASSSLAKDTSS
Procedure, shortened: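 Membranes from murine fibroblast line LV2 expressing human V2 receptors; displacement of specific 3H-AVP binding. IC50 given as group mean ± SEM where two or three separate determinations were made.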

[6] = molecular target: Vasopressin V1a receptor (Homo sapiens, UniProt P37288); test: Displacement of [3H]AVP from vasopressin receptor (V1a) from human platelet membranes.
Vasopressin V1a receptor (Homo sapiens, UniProt P37288), sequence (P37288 whole entry): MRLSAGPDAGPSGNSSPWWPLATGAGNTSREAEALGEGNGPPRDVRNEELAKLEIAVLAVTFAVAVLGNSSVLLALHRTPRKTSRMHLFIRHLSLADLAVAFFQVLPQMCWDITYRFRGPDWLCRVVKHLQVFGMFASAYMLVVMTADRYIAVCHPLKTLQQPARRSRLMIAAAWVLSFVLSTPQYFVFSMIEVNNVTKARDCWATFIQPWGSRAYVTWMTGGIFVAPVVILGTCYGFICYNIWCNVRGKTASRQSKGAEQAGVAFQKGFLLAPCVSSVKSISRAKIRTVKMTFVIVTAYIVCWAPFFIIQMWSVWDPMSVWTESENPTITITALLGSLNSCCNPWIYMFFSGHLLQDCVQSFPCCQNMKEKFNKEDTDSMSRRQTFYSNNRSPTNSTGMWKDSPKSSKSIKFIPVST
Procedure, shortened: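 Membranes from human platelets; displacement of specific binding of 3H-AVP or 3H-[d(CH2)5 1Tyr(Me)2,Arg8]-AVP at V1a sites. IC50 given as group mean ± SEM where two or three separate determinations were made.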

[7] = system: Rattus norvegicus; test: Urine volume collected after 1 mg/kg of drug administration into 8 rats. (Conscious rats free access to water before but not during the experiment).; format: functional
Procedure, shortened: (§2)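 Conscious rats with water access before but not during the test. Given AVP 0.4 μg/kg ip in peanut oil, then deionized water 30 mL/kg by gavage 20 min later, then vehicle or compound 20 min after that. Vehicle was 20% DMSO in 2.5% preboiled starch. Urine volume over 4 h and osmolality measured.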

[8] = system: Rattus norvegicus; test: Urinary osmolality from urine collected from rat at 1 mg/kg in second experiment; format: functional; procedure, shortened: as §2
[9] = system: Rattus norvegicus; test: Urinary osmolality from urine collected from rat at 3 mg/kg; format: functional; procedure, shortened: as §1
[10] = system: Rattus norvegicus; test: Urinary osmolality from urine collected from rat at 10 mg/kg in second experiment; format: functional; procedure, shortened: as §2
[11] = system: Rattus norvegicus; test: Urine volume collected after 10 mg/kg of drug administration into 6 rats.; format: functional; procedure, shortened: as §2
[12] = system: Rattus norvegicus; test: Urine volume collected after 3 mg/kg of drug administration into 10 rat; format: functional; procedure, shortened: as §2
[13] = organism: Homo sapiens; test: Relative affinity for human vasopressin receptors V1a and V2
Procedure, shortened: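 Ratio from IC50 values: V1a by displacement of 3H-AVP or 3H-[d(CH2)5 1Tyr(Me)2,Arg8]-AVP from human platelet membranes; V2 by displacement of 3H-AVP from membranes of murine fibroblast LV2 cells expressing human V2 receptors.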

[14] = system: Rattus norvegicus; test: Urinary osmolality from urine collected from rat at 10 mg/kg; format: functional; procedure, shortened: as §1
[15] = system: Rattus norvegicus; test: Urine volume collected after 1 mg/kg of drug administration into 6 rats; format: functional; procedure, shortened: as §1
[16] = system: Rattus norvegicus; test: Urine volume collected after 3 mg/kg of drug administration into 15 rats; format: functional; procedure, shortened: as §1
[17] = system: Rattus norvegicus; test: Urinary osmolality from urine collected from rat at 3 mg/kg in second experiment; format: functional; procedure, shortened: as §2
[18] = system: Rattus norvegicus; test: Urine volume collected after 10 mg/kg of drug administration into 13 rats. (Conscious rats free access to water before and after during the experiment); format: functional; procedure, shortened: as §1
[19] = system: Rattus norvegicus; test: Urinary osmolality from urine collected from rat at 10 mg/kg
[20] = system: Rattus norvegicus; test: Urine volume collected after 10 mg/kg of drug administration into 3 rats.; format: functional; procedure, shortened: as §2
[21] = system: Rattus norvegicus; test: Urine volume collected after 10 mg/kg of drug administration into 4 rats.; format: functional; procedure, shortened: as §2
[22] = system: Rattus norvegicus; test: Urine volume collected after 10 mg/kg of drug administration into 2 rats.; format: functional; procedure, shortened: as §2
[23] = system: Rattus norvegicus; test: Urine volume collected after 3 mg/kg of drug administration into 2 rats.

Selectivity [1] | IC50 [5] [nM] | IC50 [6] [nM] | Selectivity [13] | Compound | further results
7 |  |  |  | Cc1c(F)cccc1C(=O)Nc1ccc(C(=O)N2Cc3cccn3Cc3ccccc32)cc1 | 
148 | 1.2 | 230 | 192 | Cc1ccc(F)cc1C(=O)Nc1ccc(C(=O)N2Cc3cccn3Cc3ccccc32)c(Cl)c1 [LIXIVAPTAN] | Osmolality [4]: 393 mOsmol kg-1; Urine volume [7]: 14 ml 4hr-1; Osmolality [8]: 629 mOsmol kg-1; Osmolality [9]: 222 mOsmol kg-1; Osmolality [10]: 302 mOsmol kg-1; Urine volume [11]: 37 ml 4hr-1; Urine volume [12]: 30 ml 4hr-1; IC50 [3]: 340 nM; Osmolality [14]: 188 mOsmol kg-1; Urine volume [15]: 24 ml 4hr-1; Urine volume [16]: 38 ml 4hr-1; Osmolality [17]: 366 mOsmol kg-1; Urine volume [18]: 43 ml 4hr-1
 |  | 25 | 6 | Cc1ccc(F)cc1C(=O)Nc1ccc(C(=O)N2Cc3cccn3Cc3ccccc32)cc1Cl | 
9 |  |  |  | Cc1ccccc1C(=O)Nc1ccc(C(=O)N2Cc3cccn3Cc3ccccc32)cc1 | IC50 [2]: 4.1 nM
 | 1.5 | 20 |  | Cc1ccc(F)cc1C(=O)Nc1ccc(C(=O)N2Cc3cccn3Cc3ccccc32)cc1 | 
6 |  |  |  | Cc1cccc(C(=O)Nc2ccc(C(=O)N3Cc4cccn4Cc4ccccc43)cc2)c1C | 
 | 2.1 | 120 | 80 | Cc1ccc(F)cc1C(=O)Nc1ccc(C(=O)N2Cc3cccn3Cc3ccccc32)c(C)c1 | 
 |  | 6.3 | 2 | O=C(Nc1ccc(C(=O)N2Cc3cccn3Cc3ccccc32)cc1)c1ccc(F)cc1Cl | 

The remaining lines, values behind:

Compound | Selectivity [1] | IC50 [5] [nM] | IC50 [6] [nM] | Selectivity [13] | further results
Cc1cc(C(=O)N2Cc3cccn3Cc3ccccc32)ccc1NC(=O)c1ccc(Cl)cc1Cl | 4 |  |  |  | IC50 [2]: 8 nM; IC50 [3]: 33 nM
O=C(Nc1ccc(C(=O)N2Cc3cccn3Cc3ccccc32)cc1)c1ccccc1Cl | 2 |  |  |  | IC50 [2]: 4.6 nM
Cc1ccccc1C(=O)Nc1ccc(C(=O)N2Cc3cccn3Cc3ccccc32)c(Cl)c1 | 12 | 1 | 59 | 59 | 
Cc1c(F)cccc1C(=O)Nc1ccc(C(=O)N2Cc3cccn3Cc3ccccc32)c(Cl)c1 |  | 1.9 | 540 | 284 | Osmolality [19]: 473 mOsmol kg-1; Urine volume [20]: 17 ml 4hr-1
COc1cc(Cl)ccc1C(=O)Nc1ccc(C(=O)N2Cc3cccn3Cc3ccccc32)cc1 | 2 |  |  |  | IC50 [2]: 16 nM; IC50 [3]: 33 nM
COc1ccccc1C(=O)Nc1ccc(C(=O)N2Cc3cccn3Cc3ccccc32)cc1 | 2 |  |  |  | 
Cc1ccc(C)c(C(=O)Nc2ccc(C(=O)N3Cc4cccn4Cc4ccccc43)c(Cl)c2)c1 |  | 4.2 |  | 81 | 
COc1cc(C(=O)N2Cc3cccn3Cc3ccccc32)ccc1NC(=O)c1ccc(Cl)cc1Cl |  |  |  | 17 | 
O=C(Nc1ccc(C(=O)N2Cc3cccn3Cc3ccccc32)c(Cl)c1)c1ccc(Cl)cc1Cl | 5 | 2 | 640 | 320 | Osmolality [19]: 507 mOsmol kg-1; Urine volume [21]: 14 ml 4hr-1
O=C(Nc1ccc(C(=O)N2Cc3cccn3Cc3ccccc32)cc1)c1ccccc1C(F)(F)F | 3 |  |  |  | IC50 [2]: 10.2 nM
O=C(Nc1ccc(C(=O)N2Cc3cccn3Cc3ccccc32)c(Cl)c1)c1cccc(C(F)(F)F)c1F |  | 8.3 | 4400 | 530 | Urine volume [22]: 10 ml 4hr-1; Osmolality [14]: 635 mOsmol kg-1
Cc1ccccc1C(=O)Nc1ccc(C(=O)N2CCCC(N(C)C)c3ccccc32)cc1 (stereo unspecified) [MOZAVAPTAN] |  |  |  |  | Urine volume [23]: 10 ml 4hr-1; Osmolality [9]: 850 mOsmol kg-1; Urine volume [22]: 23 ml 4hr-1; Osmolality [14]: 352 mOsmol kg-1
COc1cc(NC(=O)c2cc(F)ccc2C)ccc1C(=O)N1Cc2cccn2Cc2ccccc21 |  | 2 |  | 8 | 
O=C(Nc1ccc(C(=O)N2Cc3cccn3Cc3ccccc32)cc1)c1ccc(Cl)cc1Cl | 7 | 3.2 | 15 | 5 | IC50 [2]: 3.1 nM
O=C(Nc1ccc(C(=O)N2Cc3cccn3Cc3ccccc32)c(Cl)c1)c1ccc(F)cc1Cl |  | 0.7 | 37 | 53 | 
Cc1cccc(C(=O)Nc2ccc(C(=O)N3Cc4cccn4Cc4ccccc43)c(Cl)c2)c1C |  | 0.5 |  | 860 | Osmolality [19]: 557 mOsmol kg-1
